Measured values taken from ChEMBL document CHEMBL1128339, “Discovery of 6,11-ethano-12,12-diaryl-6,11-dihydrobenzo[b]quinolizinium cations, a novel class of N-methyl-D-aspartate antagonists” (J Med Chem, 1995).

How the values were obtained:
Glutamate NMDA receptor = assay: Binding affinity at TCP site of NMDA receptor was determined in rat brain homogenate by [3H]TCP displacement.; format: tissue-based
[1] = target: Glutamate NMDA receptor (Rattus norvegicus) (UniProt P35439+Q00959+Q00960+Q00961+Q62645+Q8VHN2+Q9R1M7); assay: Compound at 10 uM was tested for the inhibition of radioligand [3H]TCP binding to TCP site of NMDA receptor in rat brain homogenate; format: tissue-based
Mus musculus [2] = organism: Mus musculus; assay: (§1) Ratio of IC50 value for closed channel binding to that of open channel binding.; format: functional
Mus musculus [3] = assay: NMDA antagonistic activity was evaluated […] in cultured mouse cortical neurons by patch clamp recordings designed to measure closed state binding to NMDA receptor-ionophore complex; format: functional
Mus musculus [4] = assay: NMDA antagonistic activity was evaluated […] in cultured mouse cortical neurons by patch clamp recordings designed to measure closed state binding to NMDA receptor-ionophore complex at 100 uM; format: functional
Method in brief: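 Value is the percent inhibition of NMDA-induced current at 100 μM, under closed-channel conditions in mouse cortical neuronal cultures.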

[5] = LogD value of the compound; format: physicochemical; conditions: octanol/water
Method in brief: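 LogD is the partition coefficient between octanol and pH 7.4 buffer. It was measured instrumentally by an outside laboratory.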

Mus musculus [6] = assay: NMDA antagonistic activity was evaluated […] in cultured mouse cortical neurons by patch clamp recordings designed to measure open state binding to NMDA receptor-ionophore complex; format: functional
[7] = as §1; format: functional
Rattus norvegicus = assay: In vivo anti-ischemic activity was evaluated in a rat middle cerebral artery occlusion/ reperfusion model of focal ischemia at a dose of 6 mg/kg/h for 6.5 hr (iv, infusion); format: functional
Method in brief: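 Rats underwent middle cerebral artery occlusion followed by reperfusion (focal ischemia). The drug was given by continuous intravenous infusion. The read-out was reduction in infarct volume (n = 15).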

Mus musculus [8] = organism: Mus musculus; assay: Inhibitory concentration against NMDA-induced cell death in cultured mouse cortical neurons; format: functional

| SMILES | Ki (Glutamate NMDA receptor) [µM] | IC50 (Mus musculus [8]) [µM] | further results |
| --- | --- | --- | --- |
| c1ccc2c(c1)C1CC(c3cncs3)(c3cncs3)C2c2cccc[n+]21 (stereo not drawn) | 0.12 | – | – |
| c1ccc2c(c1)C1CC(c3nccs3)(c3nccs3)C2c2cccc[n+]21 (stereo not drawn) | 0.017 | – | – |
| Brc1cccc(C2(c3cccc(Br)c3)CC3c4ccccc4C2c2cccc[n+]23)c1 (stereo not drawn) | 0.185 | – | – |
| c1ccc2c(c1)C1CC(c3ncc[nH]3)(c3ncc[nH]3)C2c2cccc[n+]21 (stereo not drawn) | 1.67 | – | – |
| Brc1ccc(C2(c3ccc(Br)cc3)CC3c4ccccc4C2c2cccc[n+]23)cc1 (stereo not drawn) | – | – | inhibition [1]: 22% |
| CCOC1(OCC)C2c3ccccc3C([n+]3ccccc32)C1(C)C.[Cl-] (stereo not drawn) | 0.0053 | – | Ratio (Mus musculus [2]): >384; IC50 (Mus musculus [3]): > 100 µM; Inhibition (Mus musculus [4]): -8.5%; logD [5]: -4.08; IC50 (Mus musculus [6]): 0.26 µM |
| c1ccc2c(c1)C1CC(c3ccncc3)(c3ccncc3)C2c2cccc[n+]21 (stereo not drawn) | – | – | inhibition [1]: 54% |
| c1ccc(C2(N3CCCCC3)CCCCC2)cc1 [PHENCYCLIDINE] | – | – | Ratio [7]: 51; IC50 (Mus musculus [3]): 13.9 µM; logD ([5]; read-out: logD): 1.76; IC50 (Mus musculus [6]): 0.27 µM |
| [Cl-].c1ccc2c(c1)C1CC(c3ccoc3)(c3ccoc3)C2c2cccc[n+]21 (stereo not drawn) | 0.0018 | 0.039 | inhibition in vivo at 6 mg/kg/h (Rattus norvegicus): 50%; Ratio (Mus musculus [2]): >700; IC50 (Mus musculus [3]): > 100 µM; Inhibition (Mus musculus [4]): 12%; logD ([5]; read-out: logD): -3.41; IC50 (Mus musculus [6]): 0.14 µM |
| COc1ccc(C2(c3ccc(OC)cc3)CC3c4ccccc4C2c2cccc[n+]23)cc1 (stereo not drawn) | 28.1 | – | – |
| c1coc(C2(c3ccco3)CC3c4ccccc4C2c2cccc[n+]23)c1 (stereo not drawn) | 0.0019 | 0.036 | – |
| c1ccc2c(c1)C1CC(c3cc[nH]n3)(c3cc[nH]n3)C2c2cccc[n+]21 (stereo not drawn) | 0.013 | 0.271 | – |
| COc1cccc(C2(c3cccc(OC)c3)CC3c4ccccc4C2c2cccc[n+]23)c1 (stereo not drawn) | 0.041 | – | – |
| c1cncc(C2(c3cccnc3)CC3c4ccccc4C2c2cccc[n+]23)c1 (stereo not drawn) | 2.27 | – | – |
| c1ccc(C2(c3ccccn3)CC3c4ccccc4C2c2cccc[n+]23)nc1 (stereo not drawn) | 0.0084 | – | – |
| c1ccc2c(c1)C1CC(c3ccsc3)(c3ccsc3)C2c2cccc[n+]21 (stereo not drawn) | 0.0018 | 0.045 | – |
| C[C@]12N[C@H](Cc3ccccc31)c1ccccc12 [DIZOCILPINE] | – | 0.067 | IC50 (Mus musculus [3]): 5.8 µM; logD ([5]; read-out: logD): 1.79; IC50 (Mus musculus [6]): 0.1 µM |
| c1csc(C2(c3cccs3)CC3c4ccccc4C2c2cccc[n+]23)c1 (stereo not drawn) | 0.0021 | 0.023 | – |
| c1ccc(C2(c3ccccc3)CC3c4ccccc4C2c2cccc[n+]23)cc1 (stereo not drawn) | 0.0082 | 0.197 | – |
| c1ccc2c(c1)C1CC(c3cocn3)(c3cocn3)C2c2cccc[n+]21 (stereo not drawn) | 0.093 | – | – |
| Fc1ccc(C2(c3ccc(F)cc3)CC3c4ccccc4C2c2cccc[n+]23)cc1 (stereo not drawn) | 2.21 | – | – |
| c1ccc2c(c1)C1CC(c3cc[nH]c3)(c3cc[nH]c3)C2c2cccc[n+]21 (stereo not drawn) | 0.0031 | 0.03 | – |
| Clc1ccc(C2(c3ccc(Cl)cc3)CC3c4ccccc4C2c2cccc[n+]23)cc1 (stereo not drawn) | – | – | inhibition [1]: 45% |
| Clc1cccc(C2(c3cccc(Cl)c3)CC3c4ccccc4C2c2cccc[n+]23)c1 (stereo not drawn) | 0.104 | – | – |
